According to ChEMBL document CHEMBL3120154, “2-[N-Alkyl(R-phenyl)-aminomethyl]-3-phenyl-7-trifluoromethylquinoxalines as anticancer agents inhibitors of folate enzymes” (Eur J Med Chem, 2014):

Tests used:
Dihydrofolate reductase = molecular target: T1, Dihydrofolate reductase (Homo sapiens, UniProt P00374); assay: Competitive inhibition of human dihydrofolate reductase by spectrophotometry
T1 sequence (P00374 whole entry): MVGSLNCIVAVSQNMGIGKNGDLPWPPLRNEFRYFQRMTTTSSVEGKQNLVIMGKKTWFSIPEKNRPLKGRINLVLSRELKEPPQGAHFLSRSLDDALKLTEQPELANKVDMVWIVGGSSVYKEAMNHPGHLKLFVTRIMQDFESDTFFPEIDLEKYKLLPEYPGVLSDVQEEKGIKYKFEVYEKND

Malme-3M = assay: Cytotoxicity against human MALME-3M cells at 10^-4 M after 48 hrs by SRB assay; format: functional; conditions: read-out: GI
Procedure, shortened: (§1)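 Run in the NCI 60-cell-line screen after a three-line prescreen. Cells got a 48 h drug exposure; viability/growth was estimated with the sulforhodamine B protein assay. Growth inhibition (I%) was recorded at 100, 10, 1, 0.1 and 0.01 micromolar. Percent growth is relative to untreated control cells, and negative values indicate cell kill.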

LOX IMVI = assay: Cytotoxicity against human LOXIMVI cells at 10^-4 M after 48 hrs by SRB assay; format: functional; conditions: read-out: GI; procedure, shortened: as §1
SNB-75 = assay: Cytotoxicity against human SNB75 cells at 10^-4 M after 48 hrs by SRB assay; format: functional; conditions: SNB-75, 48 h, read-out: GI
Procedure, shortened: (§2)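 Second-stage screen in the 60-cell-line human tumor panel at NCI, over a 5-log range (100, 10, 1, 0.1, 0.01 micromolar). Cells were exposed to drug for 48 h and growth was estimated with a sulforhodamine B protein stain. The value is percent growth inhibition at each concentration.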

SNB-19 = assay: Cytotoxicity against human SNB19 cells at 10^-4 M after 48 hrs by SRB assay; format: functional; conditions: SNB-19, 48 h, read-out: GI; procedure, shortened: as §2
SF-268 [1] = assay: Cytotoxicity against human SF268 cells at 10^-4 M after 48 hrs by SRB assay; format: functional; conditions: SF-268, 48 h, read-out: GI; procedure, shortened: as §2
HCT-116 = assay: Cytotoxicity against human HCT116 cells at 10^-4 M after 48 hrs by SRB assay; format: functional; conditions: HCT-116, 48 h, read-out: GI
Procedure, shortened: (§3)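 Run by NCI on its 60-line human tumor cell panel, after a three-cell-line prescreen. Cells were exposed to drug for 48 h over a 5-log range: 100, 10, 1, 0.1 and 0.01 micromolar. Growth was estimated by sulforhodamine B (SRB) protein staining. Percent growth inhibition (I%) was recorded at each concentration relative to untreated control cells.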

NCI-H522 = assay: Cytotoxicity against human NCI-H522 cells at 10^-4 M after 48 hrs by SRB assay; format: functional; conditions: NCI-H522, 48 h, read-out: GI; procedure, shortened: as §1
COLO 205 = assay: Cytotoxicity against human COLO205 cells at 10^-4 M after 48 hrs by SRB assay; format: functional; conditions: COLO 205, 48 h, read-out: GI; procedure, shortened: as §3
NCI-H23 = assay: Cytotoxicity against human NCI-H23 cells at 10^-4 M after 48 hrs by SRB assay; format: functional; conditions: NCI-H23, 48 h, read-out: GI; procedure, shortened: as §1
NCI-H226 = assay: Cytotoxicity against human NCI-H226 cells at 10^-4 M after 48 hrs by SRB assay; format: functional; conditions: NCI-H226, 48 h, read-out: GI; procedure, shortened: as §1
HOP-62 = assay: Cytotoxicity against human HOP62 cells at 10^-4 M after 48 hrs by SRB assay; format: functional; conditions: HOP-62, 48 h, read-out: GI; procedure, shortened: as §3
[2] = Cytotoxicity against human EKVX cells at 10^-4 M after 48 hrs by SRB assay; format: functional; conditions: read-out: GI; procedure, shortened: as §3
A549 = assay: Cytotoxicity against human A549 cells at 10^-4 M after 48 hrs by SRB assay; format: functional; conditions: A549, 48 h, read-out: GI; procedure, shortened: as §3
CCRF-CEM = assay: Cytotoxicity against human CCRF-CEM cells at 10^-4 M after 48 hrs by SRB assay; format: functional; conditions: read-out: GI; procedure, shortened: as §3
SF-268 [3] = assay: Cytotoxicity against human SF268 cells assessed as cell growth at 10^-4 M after 48 hrs by alamar blue assay relative to untreated control; format: functional; conditions: SF-268, 48 h, read-out: Activity
Procedure, shortened: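 Three-cell-line prescreen at NCI. Each line was seeded and pre-incubated, then given a single concentration (10^-4 or 10^-5 M) and incubated for 48 h. The end-point was alamar blue. The value is percent growth of treated cells versus untreated control cells, with negative numbers indicating cell kill.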

T47D = assay: Cytotoxicity against human T47D cells at 10^-4 M after 48 hrs by SRB assay; format: functional; conditions: read-out: GI; procedure, shortened: as §2
[4] = Cytotoxicity against human Hs578T cells at 10^-4 M after 48 hrs by SRB assay; format: functional; conditions: Hs-578T, read-out: GI; procedure, shortened: as §3
NCI/ADR-RES = assay: Cytotoxicity against human NCI/ADR-RES cells at 10^-4 M after 48 hrs by SRB assay; format: functional; conditions: read-out: GI; procedure, shortened: as §1
MCF7 [5] = assay: Cytotoxicity against human MCF7 cells at 10^-4 M after 48 hrs by SRB assay; format: functional; conditions: MCF7, 48 h, read-out: GI; procedure, shortened: as §1
DU-145 = assay: Cytotoxicity against human DU145 cells at 10^-4 M after 48 hrs by SRB assay; format: functional; conditions: DU-145, 48 h, read-out: GI; procedure, shortened: as §3
[6] = Cytotoxicity against human UO31 cells at 10^-4 M after 48 hrs by SRB assay; format: functional; conditions: UO-31, 48 h, read-out: GI; procedure, shortened: as §2
SN12C = assay: Cytotoxicity against human SN12C cells at 10^-4 M after 48 hrs by SRB assay; format: functional; conditions: read-out: GI; procedure, shortened: as §2
A498 = assay: Cytotoxicity against human A498 cells at 10^-4 M after 48 hrs by SRB assay; format: functional; conditions: A498, 48 h, read-out: GI; procedure, shortened: as §3
[7] = Cytotoxicity against human OVCAR4 cells at 10^-4 M after 48 hrs by SRB assay; format: functional; conditions: OVCAR-4, 48 h, read-out: GI; procedure, shortened: as §2
UACC-62 = assay: Cytotoxicity against human UACC62 cells at 10^-4 M after 48 hrs by SRB assay; format: functional; conditions: UACC-62, 48 h, read-out: GI; procedure, shortened: as §2
SK-MEL-5 = assay: Cytotoxicity against human SK-MEL-5 cells at 10^-4 M after 48 hrs by SRB assay; format: functional; conditions: SK-MEL-5, 48 h, read-out: GI; procedure, shortened: as §2
SK-MEL-28 = assay: Cytotoxicity against human SK-MEL-28 cells at 10^-4 M after 48 hrs by SRB assay; format: functional; conditions: SK-MEL-28, 48 h, read-out: GI; procedure, shortened: as §2
M14 = assay: Cytotoxicity against human M14 cells at 10^-4 M after 48 hrs by SRB assay; format: functional; conditions: M14, 48 h, read-out: GI; procedure, shortened: as §1
MCF7 [8] = assay: Cytotoxicity against human MCF7 cells assessed as cell growth at 10^-4 M after 48 hrs by alamar blue assay relative to untreated control; format: functional; conditions: MCF7, 48 h, read-out: Activity
Procedure, shortened: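 Three-cell-line prescreen. Each line was inoculated and preincubated on a microtiter plate, then the agent was added at a single concentration (10^-4 or 10^-5 M) and incubated 48 h. Endpoint was measured with alamar blue, and growth is reported as a percentage of untreated control cells.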

HCC 2998 = assay: Cytotoxicity against human HCC2998 cells at 10^-4 M after 48 hrs by SRB assay; format: functional; conditions: HCC 2998, 48 h, read-out: GI; procedure, shortened: as §3
K562 = assay: Cytotoxicity against human K562 cells at 10^-4 M after 48 hrs by SRB assay; format: functional; conditions: K562, 48 h, read-out: GI; procedure, shortened: as §1

C#CCN(Cc1nc2cc(C(F)(F)F)ccc2nc1-c1ccccc1)c1ccc(C)cc1
Ki (Dihydrofolate reductase): 6 µM | inhibition of growth at 100 µM (Malme-3M): 160% | inhibition of growth at 100 µM (LOX IMVI): 178% | inhibition of growth at 100 µM (SNB-75): 180% | inhibition of growth at 100 µM (SNB-19): 163% | inhibition of growth at 100 µM (SF-268 [1]): 76% | inhibition of growth at 100 µM (HCT-116): 189% | inhibition of growth at 100 µM (NCI-H522): 134% | inhibition of growth at 100 µM (COLO 205): 177% | inhibition of growth at 100 µM (NCI-H23): 196% | inhibition of growth at 100 µM (NCI-H226): 145% | inhibition of growth at 100 µM (HOP-62): 199% | inhibition of growth at 100 µM [2]: 56% | inhibition of growth at 100 µM (A549): 84% | inhibition of growth at 100 µM (CCRF-CEM): < 40% | growth at 100 µM (SF-268 [3]): 89% | inhibition of growth at 100 µM (T47D): 172% | inhibition of growth at 100 µM [4]: 113% | inhibition of growth at 100 µM (NCI/ADR-RES): 195% | inhibition of growth at 100 µM (MCF7 [5]): 84% | inhibition of growth at 100 µM (DU-145): 40% | inhibition of growth at 100 µM [6]: 167% | inhibition of growth at 100 µM (SN12C): 135% | inhibition of growth at 100 µM (A498): 157% | inhibition of growth at 100 µM [7]: 200% | inhibition of growth at 100 µM (UACC-62): 188% | inhibition of growth at 100 µM (SK-MEL-5): 158% | inhibition of growth at 100 µM (SK-MEL-28): 200% | inhibition of growth at 100 µM (M14): 186% | growth at 100 µM (MCF7 [8]): 58%

C#CCN(Cc1nc2cc(C(F)(F)F)ccc2nc1-c1ccccc1)c1ccc(OC(F)(F)F)cc1
Ki (Dihydrofolate reductase): 4 µM | inhibition of growth at 100 µM (Malme-3M): < 40% | inhibition of growth at 100 µM (LOX IMVI): 102% | inhibition of growth at 100 µM (SNB-75): < 40% | inhibition of growth at 100 µM (SNB-19): < 40% | inhibition of growth at 100 µM (SF-268 [1]): 63% | inhibition of growth at 100 µM (HCT-116): 99% | inhibition of growth at 100 µM (HCC 2998): 104% | inhibition of growth at 100 µM (NCI-H522): 125% | inhibition of growth at 100 µM (COLO 205): 73% | inhibition of growth at 100 µM (NCI-H23): 60% | inhibition of growth at 100 µM (HOP-62): 48% | inhibition of growth at 100 µM [2]: 89% | inhibition of growth at 100 µM (A549): 60% | inhibition of growth at 100 µM (K562): 78% | growth at 100 µM (SF-268 [3]): 21% | inhibition of growth at 100 µM (T47D): 70% | inhibition of growth at 100 µM [4]: < 40% | inhibition of growth at 100 µM (NCI/ADR-RES): < 40% | inhibition of growth at 100 µM (MCF7 [5]): 79% | inhibition of growth at 100 µM (DU-145): 75% | inhibition of growth at 100 µM [6]: 70% | inhibition of growth at 100 µM (SN12C): 83% | inhibition of growth at 100 µM (A498): 87% | inhibition of growth at 100 µM [7]: < 40% | inhibition of growth at 100 µM (UACC-62): 64% | inhibition of growth at 100 µM (SK-MEL-5): 86% | inhibition of growth at 100 µM (SK-MEL-28): < 40% | inhibition of growth at 100 µM (M14): 76% | growth at 100 µM (MCF7 [8]): 17%

CCN(Cc1nc2cc(C(F)(F)F)ccc2nc1-c1ccccc1)c1ccc(OC)c(OC)c1
Ki (Dihydrofolate reductase): 4 µM | inhibition of growth at 100 µM (LOX IMVI): 200% | inhibition of growth at 100 µM (SNB-75): 115% | inhibition of growth at 100 µM (SNB-19): 148% | inhibition of growth at 100 µM (SF-268 [1]): 99% | inhibition of growth at 100 µM (HCT-116): 199% | inhibition of growth at 100 µM (HCC 2998): 174% | inhibition of growth at 100 µM (NCI-H522): 164% | inhibition of growth at 100 µM (COLO 205): 92% | inhibition of growth at 100 µM (NCI-H23): 158% | inhibition of growth at 100 µM (NCI-H226): 179% | inhibition of growth at 100 µM (HOP-62): 195% | inhibition of growth at 100 µM [2]: 112% | inhibition of growth at 100 µM (A549): 177% | inhibition of growth at 100 µM (K562): 160% | inhibition of growth at 100 µM (CCRF-CEM): 146% | growth at 100 µM (SF-268 [3]): 0% | inhibition of growth at 100 µM (T47D): 120% | inhibition of growth at 100 µM [4]: 162% | inhibition of growth at 100 µM (NCI/ADR-RES): 84% | inhibition of growth at 100 µM (MCF7 [5]): 86% | inhibition of growth at 100 µM (DU-145): 173% | inhibition of growth at 100 µM [6]: 145% | inhibition of growth at 100 µM (SN12C): 189% | inhibition of growth at 100 µM (A498): 180% | inhibition of growth at 100 µM [7]: 76% | inhibition of growth at 100 µM (UACC-62): 195% | inhibition of growth at 100 µM (SK-MEL-5): 191% | inhibition of growth at 100 µM (SK-MEL-28): 112% | inhibition of growth at 100 µM (M14): 194% | growth at 100 µM (MCF7 [8]): 1%
